In ChEMBL document CHEMBL1150285, “Combination of non-natural D-amino acid derivatives and allophenylnorstatine-dimethylthioproline scaffold in HIV protease inhibitors have high efficacy in mutant HIV” (J Med Chem, 2008):

How the values were obtained:
[1] = tested on: Human immunodeficiency virus 1; test: Antiviral activity against HIV1 3B in human MT4 cells assessed as inhibition of viral-induced cytopathic effect by MTT method; format: functional, organism-based; settings: Human immunodeficiency virus 1, 3B
[2] = Cytotoxicity against human MT4 cells by MTT assay; format: cell-based
[3] = Selectivity index, ratio of CC50 for human MT4 cells to EC50 for HIV1 3B
[4] = target: Protease (Human immunodeficiency virus 1) (UniProt Q9YQ12); settings: at 1 nM
Chain of Protease (Human immunodeficiency virus 1) (Q9YQ12 as listed by the source): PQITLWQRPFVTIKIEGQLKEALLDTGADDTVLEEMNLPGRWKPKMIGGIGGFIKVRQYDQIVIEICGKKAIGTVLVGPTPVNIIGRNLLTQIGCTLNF

[5] = tested on: Human immunodeficiency virus 1; test: Antiviral activity against wild type HIV1 NL432; format: functional, organism-based; settings: Human immunodeficiency virus 1, NL432
[6] = tested on: Human immunodeficiency virus 1; test: Antiviral activity against nelfinavir-resistant HIV1 NL432; format: functional, organism-based; settings: Human immunodeficiency virus 1, NL432
[7] = tested on: Human immunodeficiency virus 1; test: microbe, parasite or virus in culture; format: functional, organism-based; settings: Human immunodeficiency virus 1, NL432
[8] = tested on: Human immunodeficiency virus 1; test: microbe, parasite or virus in culture; format: functional, organism-based; settings: Human immunodeficiency virus 1, NL432; remark: listed apart in the source
[9] = tested on: Human immunodeficiency virus 1; test: Antiviral activity against HIV1 3B in presence of 10% fetal calf serum; format: functional, organism-based; settings: Human immunodeficiency virus 1, 3B
[10] = tested on: Human immunodeficiency virus 1; test: Antiviral activity against HIV1 3B in presence of 10% fetal calf serum and alpha1 acid glycoprotein; format: functional, organism-based; settings: Human immunodeficiency virus 1, 3B
[11] = tested on: Human immunodeficiency virus 1; test: Ratio of EC50 for nelfinavir-resistant HIV1 NL432 to EC50 for wild-type HIV1 NL432; format: functional
Protease = Protease (Human immunodeficiency virus 1, UniProt Q9YQ12); test: Inhibition of HIV1 protease
Chain of Protease (Q9YQ12 whole entry): as the sequence (Q9YQ12 as listed by the source) above
Method in brief: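 HIV-1 protease (2 µg/mL stock in pH 5.5 acetate buffer) was mixed with test compound (10 nM solution in DMSO) in MES-NaOH buffer, pH 5.5, containing DTT, EDTA and NaCl. The mixture was preincubated 5 min at 37 °C, then started with substrate H-Lys-Ala-Arg-Val-Tyr*Phe(p-NO₂)-Glu-Ala-Nle-NH₂. After 60 min at 37 °C, the reaction was stopped with 1N HCl.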

| Structure (SMILES) | EC50 [1] | CC50 [2] | selectivity ratio ([3]; MT4 cells) | inhibition [4] | EC50 [5] | EC50 [6] | EC50 [7] | EC50 [8] | EC50 [9] | EC50 [10] | Ratio EC50 [11] | IC50 (Protease) | selectivity ratio ([3]; mt4) |
| --- | --- | --- | --- | --- | --- | --- | --- | --- | --- | --- | --- | --- | --- |
| CC(=O)N[C@H](CS(=O)(=O)Cc1ccc(C)cc1)C(=O)N[C@@H](Cc1ccccc1)[C@H](O)C(=O)N1CSC(C)(C)[C@H]1C(=O)NCc1ccccc1C | 82 nM | > 28 µM | > 340 | 53% |  |  |  |  |  |  |  |  |  |
| Cc1ccccc1CNC(=O)[C@H]1N(C(=O)[C@@H](O)[C@H](Cc2ccccc2)NC(=O)[C@@H](CS(=O)(=O)Cc2ccccc2)NS(C)(=O)=O)CSC1(C)C | 219 nM | > 27 µM | > 120 | 66% |  |  |  |  |  |  |  |  |  |
| Cc1ccccc1CNC(=O)[C@H]1N(C(=O)[C@@H](O)[C@H](Cc2ccccc2)NC(=O)[C@@H](CS(=O)(=O)c2ccc3ccccc3n2)NS(C)(=O)=O)CSC1(C)C | 473 nM | > 26 µM | > 55 | 91% |  |  |  |  |  |  |  |  |  |
| CC(=O)N[C@H](CCc1ccccc1)C(=O)N[C@@H](Cc1ccccc1)[C@H](O)C(=O)N1CSC(C)(C)[C@H]1C(=O)NCc1ccccc1C | 51 nM | > 31 µM | > 610 | 45% | 78 nM | 18 nM | 101 nM | 132 nM | 25 nM | 155 nM | 0.23 |  |  |
| Cc1ccccc1CNC(=O)[C@H]1N(C(=O)[C@@H](O)[C@H](Cc2ccccc2)NC(=O)[C@@H](CSc2ccc3ccccc3n2)NS(C)(=O)=O)CSC1(C)C | 169 nM | 8.5 µM | 50 | 28% |  |  |  |  |  |  |  |  |  |
| CC(=O)N[C@H](CS(=O)(=O)c1cccc2ccccc12)C(=O)N[C@@H](Cc1ccccc1)[C@H](O)C(=O)N1CSC(C)(C)[C@H]1C(=O)NCc1ccccc1C | 40 nM | 16 µM | 400 | 97% |  |  |  |  |  |  |  | 0.09 nM |  |
| CC(=O)N[C@H](CSc1cccc2ccccc12)C(=O)N[C@@H](Cc1ccccc1)[C@H](O)C(=O)N1CSC(C)(C)[C@H]1C(=O)NCc1ccccc1C | 17 nM | 8 µM | 470 | 68% | 20 nM | 6.3 nM | 70 nM | 52 nM | 14 nM | 401 nM | 0.32 |  |  |
| Cc1ccc(CS(=O)(=O)C[C@@H](NS(C)(=O)=O)C(=O)N[C@@H](Cc2ccccc2)[C@H](O)C(=O)N2CSC(C)(C)[C@H]2C(=O)NCc2ccccc2C)cc1 | 125 nM | > 26 µM | > 210 | 52% |  |  |  |  |  |  |  |  |  |
| CC(=O)N[C@H](CSCc1ccc(C)cc1)C(=O)N[C@@H](Cc1ccccc1)[C@H](O)C(=O)N1CSC(C)(C)[C@H]1C(=O)NCc1ccccc1C | 12 nM | 8.8 µM | 730 | 76% | 22 nM | 3.6 nM | 41 nM | 27 nM | 12 nM | 84 nM | 0.16 |  |  |
| CC(C)c1nc(CN(C)C(=O)N[C@H](C(=O)N[C@@H](Cc2ccccc2)C[C@H](O)[C@H](Cc2ccccc2)NC(=O)OCc2cncs2)C(C)C)cs1 [RITONAVIR] |  |  |  | 90% |  |  |  |  | 24 nM | 422 nM |  |  |  |
| Cc1ccccc1CNC(=O)[C@H]1N(C(=O)[C@@H](O)[C@H](Cc2ccccc2)NC(=O)[C@@H](CSc2ccc3ccccc3c2)NS(C)(=O)=O)CSC1(C)C | 13 nM | 6.1 µM | 470 | 67% | 17 nM | 0.8 nM | 31 nM | 23 nM | 8 nM | 88 nM | 0.05 |  |  |
| CC(=O)N[C@H](CSCc1ccccc1)C(=O)N[C@@H](Cc1ccccc1)[C@H](O)C(=O)N1CSC(C)(C)[C@H]1C(=O)NCc1ccccc1C | 15 nM | 15 µM | 1000 | 81% | 18 nM | 5.9 nM | 40 nM | 21 nM | 16 nM | 96 nM | 0.33 |  |  |
| CSC[C@H](NC(=O)COc1cccc2cnccc12)C(=O)N[C@@H](Cc1ccccc1)[C@H](O)C(=O)N1CSC[C@H]1C(=O)NC(C)(C)C |  |  |  | 40% | 36 nM | 84 nM | 201 nM | 237 nM |  | 529 nM | 2.3 |  | > 1400 |
| COc1ccc(CS(=O)(=O)C[C@@H](NS(C)(=O)=O)C(=O)N[C@@H](Cc2ccccc2)[C@H](O)C(=O)N2CSC(C)(C)[C@H]2C(=O)NCc2ccccc2C)cc1 | 203 nM | > 26 µM | > 130 | 66% |  |  |  |  |  |  |  |  |  |
| Cc1ccccc1CNC(=O)[C@H]1N(C(=O)[C@@H](O)[C@H](Cc2ccccc2)NC(=O)[C@@H](CS(=O)(=O)c2ccc(F)cc2)NS(C)(=O)=O)CSC1(C)C | 212 nM | > 27 µM | > 130 | 94% |  |  |  |  |  |  |  |  |  |
| Cc1c(O)cccc1C(=O)N[C@@H](CSc1ccccc1)[C@H](O)CN1C[C@H]2CCCC[C@H]2C[C@H]1C(=O)NC(C)(C)C |  |  | 690 | 29% |  |  |  |  | 21 nM | 606 nM | 12 |  |  |
| CC(=O)N[C@H](CS(=O)(=O)Cc1ccccc1)C(=O)N[C@@H](Cc1ccccc1)[C@H](O)C(=O)N1CSC(C)(C)[C@H]1C(=O)NCc1ccccc1C | 117 nM | > 28 µM | > 240 | 47% |  |  |  |  |  |  |  |  |  |
| COc1ccc(CS(=O)(=O)C[C@@H](NC(C)=O)C(=O)N[C@@H](Cc2ccccc2)[C@H](O)C(=O)N2CSC(C)(C)[C@H]2C(=O)NCc2ccccc2C)cc1 |  |  | > 260 | 59% |  |  |  |  |  |  |  |  |  |
| Cc1ccccc1CNC(=O)[C@H]1N(C(=O)[C@@H](O)[C@H](Cc2ccccc2)NC(=O)[C@@H](CCc2ccccc2)NS(C)(=O)=O)CSC1(C)C | 59 nM | 11 µM | 190 | 55% |  |  |  |  |  |  |  |  |  |
| Cc1ccc(CSC[C@@H](NS(C)(=O)=O)C(=O)N[C@@H](Cc2ccccc2)[C@H](O)C(=O)N2CSC(C)(C)[C@H]2C(=O)NCc2ccccc2C)cc1 | 17 nM | 8.9 µM | 520 | 58% | 17 nM | 1.5 nM | 58 nM | 43 nM | 14 nM | 110 nM | 0.09 |  |  |
| CC(=O)N[C@H](CS(=O)(=O)c1ccc(F)cc1)C(=O)N[C@@H](Cc1ccccc1)[C@H](O)C(=O)N1CSC(C)(C)[C@H]1C(=O)NCc1ccccc1C | 105 nM | > 28 µM | > 270 | 79% |  |  |  |  |  |  |  | 0.27 nM |  |
| Cc1ccccc1CNC(=O)[C@H]1N(C(=O)[C@@H](O)[C@H](Cc2ccccc2)NC(=O)[C@@H](CS(=O)(=O)c2ccc(Cl)cc2)NS(C)(=O)=O)CSC1(C)C |  |  |  | 95% |  |  |  |  |  |  |  | 0.11 nM |  |
| Cc1ccccc1CNC(=O)[C@H]1N(C(=O)[C@@H](O)[C@H](Cc2ccccc2)NC(=O)[C@@H](CS(=O)(=O)c2ccc3ccccc3c2)NS(C)(=O)=O)CSC1(C)C | 81 nM | 19 µM | 230 | 98% |  |  |  |  |  |  |  | 0.09 nM |  |
| Cc1ccccc1CNC(=O)[C@H]1N(C(=O)[C@@H](O)[C@H](Cc2ccccc2)NC(=O)[C@@H](CSCc2ccccc2)NS(C)(=O)=O)CSC1(C)C | 17 nM | 9.8 µM | 580 | 66% | 20 nM | 1.8 nM | 63 nM | 55 nM | 18 nM | 88 nM | 0.09 |  |  |
| CC(=O)N[C@H](CSc1ccc2ccccc2n1)C(=O)N[C@@H](Cc1ccccc1)[C@H](O)C(=O)N1CSC(C)(C)[C@H]1C(=O)NCc1ccccc1C | 151 nM | 9.7 µM | 64 | 27% |  |  |  |  |  |  |  |  |  |
| CC(=O)N[C@H](CS(=O)(=O)c1ccc2ccccc2c1)C(=O)N[C@@H](Cc1ccccc1)[C@H](O)C(=O)N1CSC(C)(C)[C@H]1C(=O)NCc1ccccc1C | 28 nM | 16 µM | 570 | 96% |  |  |  |  |  |  |  | 0.086 nM |  |
| CC(=O)N[C@H](CSc1ccc2ccccc2c1)C(=O)N[C@@H](Cc1ccccc1)[C@H](O)C(=O)N1CSC(C)(C)[C@H]1C(=O)NCc1ccccc1C | 18 nM | 8.3 µM | 460 | 53% | 17 nM | 7.2 nM | 65 nM | 32 nM | 14 nM | 95 nM | 0.42 |  |  |
| Cc1ccccc1CNC(=O)[C@H]1N(C(=O)[C@@H](O)[C@H](Cc2ccccc2)NC(=O)[C@@H](CSc2cccc3ccccc23)NS(C)(=O)=O)CSC1(C)C | 6.4 nM | 4.4 µM | 690 | 74% | 9.3 nM | 0.67 nM | 17 nM | 13 nM | 4 nM | 347 nM | 0.07 |  |  |
| CC(=O)N[C@H](CS(=O)(=O)c1ccc2ccccc2n1)C(=O)N[C@@H](Cc1ccccc1)[C@H](O)C(=O)N1CSC(C)(C)[C@H]1C(=O)NCc1ccccc1C | 94 nM | > 27 µM | > 290 | 85% |  |  |  |  |  |  |  |  |  |
